Source: PubChem (several laboratories)
Only some compounds are listed: those with a hit (about 6.8% of all), similar ones and a draw of the others.
AI-2 QS mod: Vibrio harveyi AI-2 quorum sensing modulators, primary screen, JMH597 strain, luminescence/OD600 ratio; Vibrio harveyi JMH597 AI-2 luminescence/OD600 ratio, 9 h; stronger effect = lower value; strain lacks LuxN and CqsS sensors; 0 = neutral-control median; activity change, % at 7.5 µM; 300,000 tested, 0.4% active; AID 2094, 2009; in the data active means activity change below about -75%, passing the limit was not always enough; inconclusive means no clear call, values can overlap the other calls;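 further: luminescence divided by OD600 gain over 9 h not by final OD600 alone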
HSF-1 act: HSF-1 activators, primary screen, NIH3T3-HGL cells, MG132 stress, luminescence, single point; AID 504408, 2011; NIH3T3-HGL HSF-1 luciferase reporter, 8 h; 100% = twice DMSO control signal; activation, % at 9 µM; 300,000 tested, 1.7% active;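 active means mean replicate activation of at least 50% with a set share of replicates each reaching 50%; inconclusive means only one of those two conditions met; inactive means mean below 50% and too few replicates reaching it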;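 further: 0% = median of the neutral control wells and 100% = twice that signal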
PHOSPHO1 block: PubChem AID 1565; 290,000 tested, 1.1% active; recombinant PHOSPHO1, absorbance phosphatase assay; Phosphoethanolamine/phosphocholine phosphatase (Homo sapiens), Q8TCT1; inhibition, % at 13.3 µM; in the data active means inhibition above about 60%
Target sequence (Q8TCT1 whole entry, looked up): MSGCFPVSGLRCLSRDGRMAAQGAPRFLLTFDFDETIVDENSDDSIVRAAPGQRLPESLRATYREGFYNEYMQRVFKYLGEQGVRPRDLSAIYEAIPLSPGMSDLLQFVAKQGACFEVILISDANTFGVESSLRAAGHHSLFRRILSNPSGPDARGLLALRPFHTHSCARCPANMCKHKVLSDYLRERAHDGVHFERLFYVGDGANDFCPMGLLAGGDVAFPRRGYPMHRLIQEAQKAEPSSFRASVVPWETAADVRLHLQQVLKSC
HSF1 inh: HSF1 inhibitors in luciferase reporter cells, primary screen, cell-based, NIH3T3, luminescence | NIH3T3-HGL HSE-luciferase, MG132-induced, luminescence 8 h; stronger effect = lower value | activity change, negative = inhibition, % at 7.5 µM (by protocol) | 300,000 tested, 0.77% active | AID 2098, 2009;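 active means more than half of replicate wells show activity change below -50%, luminescence cut by over half; inconclusive means some wells, but at most half, below -50%; inactive means no replicate well below -50%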;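 further: luciferase reports HSF-1 transcriptional activity via heat shock element; 0% = median of DMSO wells and -100% = zero luminescence signal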
HCV core dimer: inhibitors of HCV core protein dimerization, primary screen, biochemical, TR-FRET, high-throughput; TR-FRET GST/Flag-core106 dimerization, 1536-well; inhibition, % at 5 µM; 300,000 tested, 0.33% active;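 active means inhibition above the mean of all tested compounds plus 3 SD, set per screening campaign, cut at about 45% in these data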
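System: GST-tagged and Flag-tagged HCV core protein residues 1-106 / Input: core106 proteins, GST 13.5 nM and Flag 17 nM / Buffer or medium: KF-containing HEPES buffer, pH 7.45, DTT, CHAPS, BSA / Probe or stimulus: Eu-anti-GST and XL665-anti-Flag labelled anti-tag antibodies / Schedule: 4 h, 22.5 °C incubation / Technique: TR-FRET 671 and 617 nm emission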
ALR inh: inhibitors of human ALR sulfhydryl oxidase, primary screen, biochemical, H2O2 detection, HRP-luminol luminescence, single point; FAD-linked sulfhydryl oxidase ALR (Homo sapiens), P55789; purified ALR, DTT oxidation; inhibition, % (no concentration beside the values); 290,000 tested, 3.8% active;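 active means mean replicate inhibition above about 79%, with every replicate also reaching it, limit read from the data; inconclusive means only one of the two criteria met; inactive means mean below limit and not every replicate reaching it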
Target sequence (P55789 whole entry, looked up): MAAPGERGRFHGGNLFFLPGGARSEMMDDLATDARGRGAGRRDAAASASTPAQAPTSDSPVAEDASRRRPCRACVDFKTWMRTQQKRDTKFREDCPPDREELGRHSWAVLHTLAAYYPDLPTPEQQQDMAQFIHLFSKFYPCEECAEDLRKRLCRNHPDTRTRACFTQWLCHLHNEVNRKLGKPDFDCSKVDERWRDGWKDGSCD
* marks the source's active call; other numbers are inactive results; u = inconclusive; x = no result shown.

SMILES	AI-2 QS mod	HSF-1 act	PHOSPHO1 block	HSF1 inh	HCV core dimer	ALR inh
O=C(NC1CCCCC1)C12CC3CC(CC(Cl)(C3)C1)C2	13.7	-2.9	-11.1	0.6	1.5	x
Cc1sc2nc(SCC(=O)N(C)c3ccccc3)n(C)c(=O)c2c1C	30.2	-8.8	37.6	4.6	-8.0	-5.3
C/C(=N/NC(=O)CCCOc1ccc(Cl)cc1Cl)c1ccc(C)o1	-11.2	-0.8	6.3	-0.6	2.6	6.5
COC(=O)c1ccccc1NC(=O)CSc1nc(O)cc(=O)n1C1CCCC1	3.9	-17.1	-0.2	-0.7	-4.9	97.8*
C=CCn1c(C)cc(C2=NNC(=NC(C)(C)C)SC2)c1C	15.7	31.1	-13.2	9.7	-1.8	98.8*
Cc1oc(-c2ccc(Cl)cc2)nc1CN1CCC(C(=O)NCc2ccco2)CC1	7.1	21.3	23.3	9.5	1.2	-7.0
CS(=O)(=O)c1[nH]nc(-c2ccccc2Cl)c1C#N	5.2	4.4	12.3	-12.1	-2.4	2.7
CC(=O)Nc1ccc(O)cc1	x	x	x	x	-2.2	99.4*
N#Cc1c(N)sc(=S)c2c1CCCC2	21.8	-5.9	99.1*	4.4	-5.8	13.0
Clc1nc2c(-c3ccccc3)nnn2c2ccccc12	0.4	u	27.4	58.2	6.1	12.8
CCc1cc(C(=O)N/N=C/c2ccc(OC)cc2)c2ccccc2n1	25.8	1.4	26.5	-0.9	6.1	-12.3
O=C(OCCCOC(=O)c1cc[n+]([O-])cc1)c1cc[n+]([O-])cc1	12.5	13.5	61.6*	-0.8	-4.4	-1.4
CCc1ccc(NC(=O)CSc2nc(O)cc(=O)n2C2CCCC2)cc1	14.8	-3.3	8.6	4.6	2.0	99.3*
CCOC(=O)c1c(C)[nH]c(C(=O)Cn2nnc(-c3ccccc3Cl)n2)c1C	9.6	61.0*	4.6	26.4	11.3	-6.3
Cc1cnc(NC(=O)CSCc2c(C)noc2C)s1	x	x	x	x	x	-12.8
O=C(CS(=O)(=O)c1ccc(F)cc1)NCCS(=O)(=O)c1ccccc1	10.6	-17.0	23.3	-3.6	5.9	-3.9
CCn1c(CC(=O)Nc2ccc(Cl)c(Cl)c2)nnc1SCc1ccc(Cl)cc1	19.9	1.9	-16.8	-9.7	4.8	-4.8
COc1cc([N+](=O)[O-])cc(/C=C2/SC(=S)N(Cc3ccccc3)C2=O)c1O	6.2	-8.3	-2.4	-3.7	-4.6	97.1*
Cn1cc(/C=C2/SC(=O)N(c3ccccc3)C2=O)c2ccccc21	8.0	45.6	27.4	12.1	8.5	1.5
COc1ccc(NC(=O)c2cc(-c3ccco3)nc3ccccc23)cc1S(=O)(=O)N1CCOCC1	28.9	-6.8	7.2	0.7	80.7*	x
Cc1ccccc1Oc1nc2c(C)cccn2c(=O)c1/C=C(\C#N)C(=O)NC1CCS(=O)(=O)C1 (stereo not drawn)	-4.5	71.8*	28.5	43.2	7.6	6.4
CC(C)CNC(=O)C1CCN(Cc2ccc(OCc3ccccc3)cc2)CC1	6.5	-70.9	18.3	-60.6*	2.1	1.1
Cc1cc(C)nc(SCC(=O)Nc2ccc(S(=O)(=O)Nc3ncccn3)cc2)n1	5.4	5.5	8.0	-1.9	7.3	-9.6
O=C(N/N=C/c1ccccc1)NC1CCCCC1	7.7	34.5	-26.5	10.3	0.5	-3.5
CCN=c1scc(C)n1/N=C/c1ccsc1	15.3	0.5	45.3	17.6	-21.6	98.8*
SMILES	AI-2 QS mod	HSF-1 act	PHOSPHO1 block	HSF1 inh	HCV core dimer	ALR inh
CCc1cc2c(cc3c(=O)n(CC(=O)N4CCN(C)CC4)ncn32)s1	6.2	-0.9	27.6	-0.5	-12.3	0.2
Cc1cccc(CSC2=NCCN2C(=O)c2ccc(Br)o2)c1	41.7	-0.6	2.7	1.5	1.6	95.4*
CCOc1ccccc1/C=C/c1onc(C)c1S(=O)(=O)N1CCC(C(=O)NC(C)(C)C)CC1	-5.6	-86.5	38.5	-83.2*	4.5	-3.7
O=C(CN1C(=O)C(=O)N(C2CCCC2)C1=O)Nc1cc(Cl)ccc1[N+](=O)[O-]	x	x	x	x	x	-1.2
Cc1ccc(NC2Nc3cc(C)nn3S2)c(C)c1 (stereo not drawn)	44.1	20.5	12.5	18.3	2.9	86.8*
NC(=O)c1ccsc1NC(=O)COC(=O)c1cccnc1Cl	x	x	x	x	x	94.1*
COc1ccc(S(=O)(=O)Nc2cccnc2)c(C)c1C	x	2.5	39.5	0.2	-1.6	4.0
CSC(=NC#N)N1CCN(c2c(C)cccc2C)CC1	11.8	-0.7	28.7	5.0	6.3	-2.6
S=c1nc(-c2ccccc2Cl)[nH][nH]1	4.3	-19.1	24.5	-0.6	-1.8	99.3*
CC(=O)Nc1ccc2c(c1)C(=O)c1ccccc1C2=O	1.8	30.3	39.9	24.9	5.9	-26.0
Cc1cccc(OCC(=O)Nc2cccc(C(=O)NCC(C)C)c2)c1	-1.0	-85.3	0.2	-80.6*	3.0	-11.8
O=C1C2C3CCC(C3)C2C(=O)N1c1ccc(OS(=O)(=O)c2ccccc2)cc1 (stereo not drawn)	21.7	-4.4	60.0*	9.0	5.4	-72.7
CNC(=S)N(CCc1c(C)[nH]c2ccc(Cl)cc12)Cc1cccnc1	2.9	6.8	11.4	7.2	-9.6	97.0*
Cc1cc(Cl)ccc1OCC(=O)Nc1nc(-c2cccs2)cs1	5.3	27.0	28.4	2.7	7.7	-3.6
O=C(N1CCCC1)C12CC3CC(CC(Cl)(C3)C1)C2	5.4	-20.3	9.3	-0.5	-4.0	-1.0
O=C1CSC(c2cccnc2)N1c1ccc(Cl)cc1 (stereo not drawn)	11.9	-10.3	-9.7	1.7	-3.2	98.9*
COc1cc(/C=C/c2nc3ccccc3s2)cc(OC)c1O	16.9	32.2	27.7	-0.4	-3.8	94.6*
CC1CCCCN1CC(=O)Nc1ccc(Oc2ccccc2)cc1 (stereo not drawn)	-14.1	-10.3	13.3	0.8	0.5	-2.3
CCOc1ccc(-c2n[nH]c(C)c2Oc2ccc(OC)cc2)c(O)c1	20.0	8.0	23.2	20.4	-1.1	12.4
Cc1cc(/C=C2/C(=N)N3C(=NC2=O)SN=C3S(C)(=O)=O)c(C)n1-c1ccccc1F	31.8	-23.1	5.9	-9.5	19.8	91.0*
Cc1ccccc1NS(=O)(=O)c1cc(C(=O)N2CCc3ccccc3C2)ccc1C	13.0	44.2	13.7	14.2	8.2	-4.3
CCn1c(-c2ccsc2)nc2c1c(=O)[nH]c(=O)n2Cc1ccccc1	28.0	55.7*	-1.6	22.4	2.7	-11.6
Nc1[nH][nH]c(=O)c1N=Nc1cccc(Cl)c1	-3.4	42.4	0.9	7.4	-29.0	6.6
Oc1ccc(-c2csc(Nc3ncccn3)n2)cc1O	13.4	89.3*	8.2	74.8	x	x
